Experiments:
Type in all cases: functional
Anaerococcus vaginalis [1] = assay: Antibacterial activity against Anaerococcus vaginalis isolated from patient with diabetic foot infection after 44 to 48 hrs by agar dilution method
Method in brief: (§1)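 CLSI M11-A7 agar dilution: serial twofold drug dilutions made on the test day and added to molten agar. Spots of 10^5 CFU were applied by replicator, with drug-free control plates inoculated before and after each set. Incubation was 44 to 48 h at 37°C in an anaerobic chamber. MIC was the lowest concentration giving no growth or a marked change in growth versus controls.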

[2] = system: Parabacteroides distasonis; assay: Antibacterial activity against Parabacteroides distasonis isolated from patient with diabetic foot infection assessed as percent resistant isolates after 44 to 48 hrs by agar dilution method
Method in brief: (§2)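 Agar dilution per CLSI M11-A7. Twofold drug dilutions made on the test day and added to molten agar. Replicator-applied inoculum of 10^5 CFU/spot. Drug-free control plates inoculated before and after each drug set. Incubation at 37°C for 44 to 48 h, anaerobic chamber. MIC taken as the lowest concentration giving no growth or a marked change in growth versus controls.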

Anaerococcus vaginalis [3] = assay: Antibacterial activity against Anaerococcus vaginalis isolated from patient with diabetic foot infection assessed as percent resistant isolates after 44 to 48 hrs by agar dilution method; method in brief: as §2
[4] = system: Enterocloster clostridioformis; assay: Antibacterial activity against Clostridium clostridioforme isolated from patient with diabetic foot infection after 44 to 48 hrs by agar dilution method; method in brief: as §1
Parvimonas micra [5] = assay: Antibacterial activity against Peptostreptococcus micros isolated from patient with diabetic foot infection assessed as percent resistant isolates after 44 to 48 hrs by agar dilution method; method in brief: as §2
Anaerococcus prevotii = assay: Antibacterial activity against Anaerococcus prevotii isolated from patient with diabetic foot infection after 44 to 48 hrs by agar dilution method; method in brief: as §1
Prevotella bivia [6] = assay: Antibacterial activity against Prevotella bivia isolated from patient with diabetic foot infection after 44 to 48 hrs by agar dilution method; method in brief: as §1
Prevotella bivia [7] = assay: Antibacterial activity against Prevotella bivia isolated from patient with diabetic foot infection assessed as percent resistant isolates after 44 to 48 hrs by agar dilution method; method in brief: as §2
Parabacteroides merdae = assay: Antibacterial activity against Parabacteroides merdae isolated from patient with diabetic foot infection assessed as percent resistant isolates after 44 to 48 hrs by agar dilution method; method in brief: as §2
Phocaeicola vulgatus [8] = assay: Antibacterial activity against Bacteroides vulgatus isolated from patient with diabetic foot infection assessed as percent resistant isolates after 44 to 48 hrs by agar dilution method; method in brief: as §2
Cutibacterium acnes [9] = assay: Antibacterial activity against Propionibacterium acnes isolated from patient with diabetic foot infection after 44 to 48 hrs by agar dilution method; method in brief: as §1
Bacteroides caccae [10] = assay: Antibacterial activity against Bacteroides caccae isolated from patient with diabetic foot infection assessed as percent resistant isolates after 44 to 48 hrs by agar dilution method; method in brief: as §2
[11] = system: Peptoniphilus asaccharolyticus; assay: Antibacterial activity against Peptoniphilus asaccharolyticus isolated from patient with diabetic foot infection assessed as percent resistant isolates after 44 to 48 hrs by agar dilution method; method in brief: as §2
[Clostridium] innocuum = Antibacterial activity against Clostridium innocuum isolated from patient with diabetic foot infection after 44 to 48 hrs by agar dilution method; method in brief: as §1
Phocaeicola vulgatus [12] = assay: Antibacterial activity against Bacteroides vulgatus isolated from patient with diabetic foot infection after 44 to 48 hrs by agar dilution method; method in brief: as §1
[13] = system: Anaerocolumna aminovalerica; assay: Antibacterial activity against Clostridium aminovalericum isolated from patient with diabetic foot infection assessed as percent resistant isolates after 44 to 48 hrs by agar dilution method; method in brief: as §2
Bacteroides ovatus = assay: Antibacterial activity against Bacteroides ovatus isolated from patient with diabetic foot infection after 44 to 48 hrs by agar dilution method; method in brief: as §1
Clostridium cadaveris [14] = assay: Antibacterial activity against Clostridium cadaveris isolated from patient with diabetic foot infection after 44 to 48 hrs by agar dilution method; method in brief: as §1
[15] = system: Bacteroides thetaiotaomicron; assay: Antibacterial activity against Bacteroides thetaiotaomicron isolated from patient with diabetic foot infection assessed as percent resistant isolates after 44 to 48 hrs by agar dilution method; method in brief: as §2
Bacteroides stercoris [16] = assay: Antibacterial activity against Bacteroides stercoris isolated from patient with diabetic foot infection assessed as percent resistant isolates after 44 to 48 hrs by agar dilution method; method in brief: as §2
[17] = system: Anaerocolumna aminovalerica; assay: Antibacterial activity against Clostridium aminovalericum isolated from patient with diabetic foot infection after 44 to 48 hrs by agar dilution method; method in brief: as §1
[18] = system: Enterocloster clostridioformis; assay: Antibacterial activity against Clostridium clostridioforme isolated from patient with diabetic foot infection assessed as percent resistant isolates after 44 to 48 hrs by agar dilution method; method in brief: as §2
[19] = system: Peptostreptococcus anaerobius; assay: Antibacterial activity against Peptostreptococcus anaerobius isolated from patient with diabetic foot infection assessed as percent resistant isolates after 44 to 48 hrs by agar dilution method; method in brief: as §2
Bacteroides caccae [20] = assay: Antibacterial activity against Bacteroides caccae isolated from patient with diabetic foot infection after 44 to 48 hrs by agar dilution method; method in brief: as §1
Parvimonas micra [21] = assay: Antibacterial activity against Peptostreptococcus micros isolated from patient with diabetic foot infection after 44 to 48 hrs by agar dilution method; method in brief: as §1
[22] = system: Porphyromonas asaccharolytica; assay: Antibacterial activity against Porphyromonas asaccharolyticus isolated from patient with diabetic foot infection assessed as percent resistant isolates after 44 to 48 hrs by agar dilution method; method in brief: as §2
Anaerococcus tetradius = assay: Antibacterial activity against Anaerococcus tetradius isolated from patient with diabetic foot infection assessed as percent resistant isolates after 44 to 48 hrs by agar dilution method; method in brief: as §2
[23] = system: Peptostreptococcus anaerobius; assay: Antibacterial activity against Peptostreptococcus anaerobius isolated from patient with diabetic foot infection after 44 to 48 hrs by agar dilution method; method in brief: as §1
[24] = system: Peptoniphilus asaccharolyticus; assay: Antibacterial activity against Peptoniphilus asaccharolyticus isolated from patient with diabetic foot infection after 44 to 48 hrs by agar dilution method; method in brief: as §1
Bacteroides fragilis = assay: Antibacterial activity against Bacteroides fragilis isolated from patient with diabetic foot infection assessed as percent resistant isolates after 44 to 48 hrs by agar dilution method; method in brief: as §2
Bacteroides stercoris [25] = assay: Antibacterial activity against Bacteroides stercoris isolated from patient with diabetic foot infection after 44 to 48 hrs by agar dilution method; method in brief: as §1
[26] = system: Porphyromonas asaccharolytica; assay: Antibacterial activity against Porphyromonas asaccharolyticus isolated from patient with diabetic foot infection after 44 to 48 hrs by agar dilution method; method in brief: as §1
Cutibacterium acnes [27] = assay: Antibacterial activity against Propionibacterium acnes isolated from patient with diabetic foot infection assessed as percent resistant isolates after 44 to 48 hrs by agar dilution method; method in brief: as §2
Clostridium cadaveris [28] = assay: Antibacterial activity against Clostridium cadaveris isolated from patient with diabetic foot infection assessed as percent resistant isolates after 44 to 48 hrs by agar dilution method; method in brief: as §2
Finegoldia magna = assay: Antibacterial activity against Finegoldia magna isolated from patient with diabetic foot infection assessed as percent resistant isolates after 44 to 48 hrs by agar dilution method; method in brief: as §2
Porphyromonas somerae = assay: Antibacterial activity against Porphyromonas somerae isolated from patient with diabetic foot infection assessed as percent resistant isolates after 44 to 48 hrs by agar dilution method; method in brief: as §2
[29] = system: Parabacteroides distasonis; assay: Antibacterial activity against Parabacteroides distasonis isolated from patient with diabetic foot infection after 44 to 48 hrs by agar dilution method; method in brief: as §1

C[C@@H](O)[C@H]1C(=O)N2C(C(=O)O)=C(S[C@@H]3CN[C@H](C(=O)N(C)C)C3)[C@H](C)[C@H]12 [MEROPENEM]
0.25 µg/mL: MIC90 (Cutibacterium acnes [9]) | MIC50 (Phocaeicola vulgatus [12]) | MIC50 (Bacteroides ovatus) | MIC50 (Bacteroides caccae [20]) | MIC90 (Parvimonas micra [21]) | MIC90 [23] | MIC50 (Bacteroides stercoris [25]) | MIC50 [29]
0.125 µg/mL: MIC90 (Anaerococcus vaginalis [1]) | MIC90 (Anaerococcus prevotii) | MIC90 (Prevotella bivia [6]) | MIC50 (Cutibacterium acnes [9]) | MIC50 (Parvimonas micra [21]) | MIC50 [23] | MIC90 [24]
1 µg/mL: MIC90 [4] | MIC90 ([Clostridium] innocuum) | MIC90 (Phocaeicola vulgatus [12]) | MIC90 (Bacteroides ovatus) | MIC90 (Clostridium cadaveris [14]) | MIC90 [17] | MIC90 (Bacteroides caccae [20]) | MIC90 (Bacteroides stercoris [25]) | MIC90 [29]
0.03 µg/mL: MIC50 (Anaerococcus vaginalis [1]) | MIC50 (Anaerococcus prevotii)
0%: Activity [2] | Activity (Anaerococcus vaginalis [3]) | Activity (Parvimonas micra [5]) | Activity (Prevotella bivia [7]) | Activity (Parabacteroides merdae) | Activity (Phocaeicola vulgatus [8]) | Activity (Bacteroides caccae [10]) | Activity [11] | Activity [13] | Activity [15] | Activity (Bacteroides stercoris [16]) | Activity [18] | Activity [19] | Activity [22] | Activity (Anaerococcus tetradius) | Activity (Bacteroides fragilis) | Activity (Cutibacterium acnes [27]) | Activity (Clostridium cadaveris [28]) | Activity (Finegoldia magna) | Activity (Porphyromonas somerae)
≤ 0.015 µg/mL: MIC50 [24] | MIC50 [26] | MIC90 [26]
0.06 µg/mL: MIC50 [4] | MIC50 (Prevotella bivia [6]) | MIC50 ([Clostridium] innocuum) | MIC50 (Clostridium cadaveris [14]) | MIC50 [17]

Cc1ncc([N+](=O)[O-])n1CCO [METRONIDAZOLE]
1 µg/mL: MIC90 (Anaerococcus prevotii) | MIC90 (Phocaeicola vulgatus [12]) | MIC90 (Bacteroides ovatus) | MIC90 (Bacteroides caccae [20]) | MIC90 (Parvimonas micra [21]) | MIC90 [23] | MIC90 (Bacteroides stercoris [25]) | MIC90 [29]
2 µg/mL: MIC90 [24]
> 32 µg/mL: MIC50 (Cutibacterium acnes [9]) | MIC90 (Cutibacterium acnes [9])
4 µg/mL: MIC50 (Prevotella bivia [6]) | MIC90 (Prevotella bivia [6])
0.25 µg/mL: MIC90 [4] | MIC90 ([Clostridium] innocuum) | MIC90 (Clostridium cadaveris [14]) | MIC90 [17] | MIC50 (Parvimonas micra [21]) | MIC50 [23] | MIC90 [26]
0.125 µg/mL: MIC50 [4] | MIC50 ([Clostridium] innocuum) | MIC50 (Clostridium cadaveris [14]) | MIC50 [17]
0.05 µg/mL: MIC50 [26]
0.5 µg/mL: MIC50 (Anaerococcus vaginalis [1]) | MIC50 (Anaerococcus prevotii) | MIC50 (Phocaeicola vulgatus [12]) | MIC50 (Bacteroides ovatus) | MIC50 (Bacteroides caccae [20]) | MIC50 [24] | MIC50 (Bacteroides stercoris [25]) | MIC50 [29]
100%: Activity (Cutibacterium acnes [27])
0%: Activity [2] | Activity (Anaerococcus vaginalis [3]) | Activity (Parvimonas micra [5]) | Activity (Prevotella bivia [7]) | Activity (Parabacteroides merdae) | Activity (Phocaeicola vulgatus [8]) | Activity (Bacteroides caccae [10]) | Activity [11] | Activity [13] | Activity [15] | Activity (Bacteroides stercoris [16]) | Activity [18] | Activity [19] | Activity [22] | Activity (Anaerococcus tetradius) | Activity (Bacteroides fragilis) | Activity (Clostridium cadaveris [28]) | Activity (Finegoldia magna) | Activity (Porphyromonas somerae)
